# Assay results: ChEMBL document CHEMBL4342521 (J Med Chem, 2020)
# Calls of active or inactive are those of the source. No cut-off for these calls is given here.
# What was measured:
# OVCAR-3 = experiment: Antiproliferative activity against human OVCAR3 cells assessed as reduction in cell viability after 48 hrs by CellTiter-Blue assay; type: functional; conditions: OVCAR-3, 48 h, read-out: LC50 (the source's name)
# Summary of the method: (§1)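 Cells grown in RPMI1640 with 10% FBS at 37 °C, 5% CO₂. 5,000–10,000 cells/well were pre-incubated overnight, and a time-zero CellTiter-Blue read was taken. Six 10-fold dilutions (top final 10 μM) were applied for 48 h, followed by 0.125 mg/mL CellTiter-Blue for 2–4 h. Resorufin fluorescence was read at ex 560/em 590 nm. […] Triplicates.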
# RS4-11 [1] = experiment: Antiproliferative activity agaisnt human RS4:11 cells expressing wild type p53/FLT3 assessed as cell death at 10 uM after 48 hrs by CellTiter-blue assay; type: functional, cell-based
# RS4-11 [2] = experiment: Induction of apoptosis in human RS4:11 cells harboring wild type p53/FLT3 assessed as cleavage of pro-caspase 3 at 200 nM after 24 hrs by Western blot analysis; type: functional, cell-based
# Summary of the method: (§2)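 Cells (1,500,000 per well) grown 12 h, then drug-treated as specified. Lysed in RIPA buffer, sonicated, centrifuged, protein normalized by BCA. Run on 4–12% Bis-Tris gels in MES, transferred, probed overnight at 4 °C with primary antibodies at 1/1000. Actin served as reference for LC3-II quantitation.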
# OVCAR-8 = experiment: Antiproliferative activity against human OVCAR8 cells assessed as reduction in cell viability after 48 hrs by CellTiter-Blue assay; type: functional; conditions: OVCAR-8, 48 h, read-out: LC50 (the source's name); summary of the method: as §1
# NCI-H460 = experiment: Antiproliferative activity against human NCI-H460 cells assessed as reduction in cell viability after 48 hrs by CellTiter-Blue assay; type: functional; conditions: NCI-H460, 48 h, read-out: LC50 (the source's name); summary of the method: as §1
# [3] = Half life in CD1 mouse at 5 mg/kg, iv after 24 hrs by LC-MS/MS analysis; type: ADME, organism-based; conditions: in vivo
# Summary of the method: (§3)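 Male CD-1 mice, fasted overnight, 3 per route; compound in PBS with 5% DMSO, iv bolus 5 mg/kg or oral gavage 20 mg/kg. Blood sampled at 5, 15, 30 min and 1–24 h. Plasma protein-precipitated with acetonitrile plus internal standard, quantified by LC-MS/MS (MRM). AUC by linear trapezoidal method; parameters by non-compartmental analysis.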
# BT-549 = experiment: Antiproliferative activity against human BT549 cells assessed as reduction in cell viability after 48 hrs by CellTiter-Blue assay; type: functional; conditions: BT-549, 48 h, read-out: LC50 (the source's name); summary of the method: as §1
# MDA-MB-435 = experiment: Antiproliferative activity against human MDA-MB-435 cells assessed as reduction in cell viability after 48 hrs by CellTiter-Blue assay; type: functional; conditions: MDA-MB-435, 48 h, read-out: LC50 (the source's name); summary of the method: as §1
# PC-3 = experiment: Antiproliferative activity against human PC3 cells assessed as reduction in cell viability after 48 hrs by CellTiter-Blue assay; type: functional; conditions: PC-3, 48 h, read-out: LC50 (the source's name); summary of the method: as §1
# OVCAR-5 = experiment: Antiproliferative activity against human OVCAR5 cells assessed as reduction in cell viability after 48 hrs by CellTiter-Blue assay; type: functional; conditions: OVCAR-5, 48 h, read-out: LC50 (the source's name); summary of the method: as §1
# RPMI-8226 = experiment: Antiproliferative activity against human RPMI8226 cells assessed as reduction in cell viability after 48 hrs by CellTiter-Blue assay; type: functional; conditions: RPMI-8226, 48 h, read-out: LC50 (the source's name); summary of the method: as §1
# [4] = AUC (0 to infinity) in CD1 mouse at 5 mg/kg, iv after 24 hrs by LC-MS/MS analysis; type: ADME, organism-based; parameters: dose 5 mg/kg, route intravenous, time infinity; conditions: in vivo; summary of the method: as §3
# [5] = AUC (0 to infinity) in CD1 mouse at 20 mg/kg, po via gavage after 24 hrs by LC-MS/MS analysis; type: ADME, organism-based; parameters: dose 20 mg/kg, time infinity, route oral; conditions: in vivo; summary of the method: as §3
# SF-268 = experiment: Antiproliferative activity against human SF268 cells assessed as reduction in cell viability after 48 hrs by CellTiter-Blue assay; type: functional; conditions: SF-268, 48 h, read-out: LC50 (the source's name); summary of the method: as §1
# UO-31 = experiment: Antiproliferative activity against human UO31 cells assessed as reduction in cell viability after 48 hrs by CellTiter-Blue assay; type: functional; conditions: UO-31, 48 h, read-out: LC50 (the source's name)
# Summary of the method: (§4)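 NCI-60 panel lines grown in RPMI1640 with 10% FBS at 37 °C, 5% CO₂. Seeded at 5,000–10,000 cells/well and pre-incubated overnight. Exposed for 48 h to six 10-fold dilutions (top final 10 μM), with a time-zero plate read at dosing. CellTiter-Blue (0.125 mg/mL) for 2–4 h, fluorescence 560/590 nm, triplicate curves.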
# CAKI-1 = experiment: Antiproliferative activity against human Caki1 cells assessed as reduction in cell viability after 48 hrs by CellTiter-Blue assay; type: functional; conditions: CAKI-1, 48 h, read-out: LC50 (the source's name); summary of the method: as §1
# HL-60 [6] = experiment: Induction of autophagy in p53 null human HL60 cells harboring wild type FLT3 assessed as LC-3 degradation at 50 to 200 nM after 24 hrs by Western blot analysis; type: functional, cell-based; summary of the method: as §2
# K562 = experiment: Antiproliferative activity against human K562 cells assessed as reduction in cell viability after 48 hrs by CellTiter-Blue assay; type: functional; conditions: K562, 48 h, read-out: LC50 (the source's name); summary of the method: as §1
# MV4-11 = experiment: Inhibition of p53 degradation in human MV4-11 cells harboring wild type p53/FLT3-ITD mutant at 100 nM after 12 hrs in presence of MDM2 inhibitor RG7388 by Western blot analysis relative to control; type: functional; conditions: MV4-11, 12 h; summary of the method: as §2
# HL-60 [7] = experiment: Effect on XIAP protein degradation in p53 null human HL60 cells harboring wild type FLT3 at 50 to 200 nM after 24 hrs by Western blot analysis; type: functional, cell-based; summary of the method: as §2
# SF-539 = experiment: Antiproliferative activity against human SF539 cells assessed as reduction in cell viability after 48 hrs by CellTiter-Blue assay; type: functional; conditions: SF-539, 48 h, read-out: LC50 (the source's name); summary of the method: as §1
# U-251 = experiment: Antiproliferative activity against human U251 cells assessed as reduction in cell viability after 48 hrs by CellTiter-Blue assay; type: functional; conditions: U-251, 48 h, read-out: LC50 (the source's name); summary of the method: as §4
# HOP-92 = experiment: Antiproliferative activity against human HOP92 cells assessed as reduction in cell viability after 48 hrs by CellTiter-Blue assay; type: functional; conditions: HOP-92, 48 h, read-out: LC50 (the source's name); summary of the method: as §1
# RS4-11 [8] = experiment: Down regulation of STAT5 expression in human RS4:11 cells harboring wild type p53/FLT3 assessed as cleavage of pro-caspase 3 at 50 to 200 nM after 24 hrs by Western blot analysis; type: functional, cell-based; summary of the method: as §2
# CCRF-CEM = experiment: Antiproliferative activity against human CCRF-CEM cells assessed as reduction in cell viability after 48 hrs by CellTiter-Blue assay; type: functional; conditions: read-out: LC50 (the source's name); summary of the method: as §1
# MDA-MB-231 = experiment: Antiproliferative activity against human MDA-MB-231 cells assessed as reduction in cell viability after 48 hrs by CellTiter-Blue assay; type: functional; conditions: MDA-MB-231, 48 h, read-out: LC50 (the source's name); summary of the method: as §1
compound,measurement,setting,value
CCCNNC(=O)/C=C/c1ccc(CNCCc2c(C)[nH]c3ccccc23)cc1.O=C(O)C(F)(F)F,CC50,OVCAR-3,> 10 µM
same,Activity,RS4-11 [1],Active
same,Activity,RS4-11 [2],Active
same,CC50,OVCAR-8,> 10 µM
same,CC50,NCI-H460,> 10 µM
same,t1/2,[3],15.2 h
same,CC50,BT-549,> 10 µM
same,CC50,MDA-MB-435,> 10 µM
same,CC50,PC-3,> 10 µM
same,CC50,OVCAR-5,> 10 µM
same,CC50,RPMI-8226,> 10 µM
same,AUC,[4],334 ng·h/mL
same,AUC,[5],265 ng·h/mL
same,CC50,SF-268,> 10 µM
same,CC50,UO-31,> 10 µM
same,CC50,CAKI-1,4.3 µM
same,Activity,HL-60 [6],inactive
same,CC50,K562,> 10 µM
same,inhibition at 0.1 µM,MV4-11,100%
same,Activity,HL-60 [7],Active
same,CC50,SF-539,> 10 µM
same,CC50,U-251,4.28 µM
same,CC50,HOP-92,> 10 µM
same,Activity,RS4-11 [8],inactive
same,CC50,CCRF-CEM,> 10 µM
same,CC50,MDA-MB-231,> 10 µM
